Laboratory results as given in ChEMBL document CHEMBL1157852, “Modulation of doxorubicin activity in cancer cells by conjugation with fatty acyl and terpenyl hydrazones” (Eur J Med Chem, 2010).
Active and inactive are the calls of the source. The rule behind the calls is not given here.

What was measured:
[1] = Cytotoxicity against human 518A2 cells after 24 hrs by MTT assay; assay type: functional, cell-based; settings: 518A2, 24 h
How it was run: (§1)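 MTT assay. Cells seeded and cultured 24 h, then exposed to compound for 24, 48 or 72 h. MTT added to a final 0.05% (HL-60, 518A2) or 0.1% (KB-V1, MCF-7) for 2 h. Formazan dissolved in 10% SDS/DMSO with 0.6% acetic acid; absorbance read at 570 nm against 630 nm background. Viability taken relative to untreated controls (100%). IC50 from concentration-response curves, mean ± SD of four independent experiments.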

[2] = Cytotoxicity against human 518A2 cells after 48 hrs by MTT assay; assay type: functional, cell-based; settings: 518A2, 48 h; how it was run: as §1
[3] = Cytotoxicity against human 518A2 cells after 72 hrs by MTT assay; assay type: functional, cell-based; settings: 518A2, 72 h; how it was run: as §1
HL-60 [4] = assay: Cytotoxicity against human HL60 cells after 24 hrs by MTT assay; assay type: functional, cell-based; settings: HL-60, 24 h; how it was run: as §1
HL-60 [5] = assay: Cytotoxicity against human HL60 cells after 48 hrs by MTT assay; assay type: functional, cell-based; settings: HL-60, 48 h; how it was run: as §1
HL-60 [6] = assay: Cytotoxicity against human HL60 cells after 72 hrs by MTT assay; assay type: functional, cell-based; settings: HL-60, 72 h; how it was run: as §1
[7] = Cytotoxicity against human vinblastine-resistant KBV1 cells after 24 hrs by MTT assay; assay type: functional, cell-based; settings: KB-V1, 24 h; how it was run: as §1
[8] = Cytotoxicity against human vinblastine-resistant KBV1 cells after 48 hrs by MTT assay; assay type: functional, cell-based; settings: KB-V1, 48 h; how it was run: as §1
[9] = Cytotoxicity against human vinblastine-resistant KBV1 cells after 72 hrs by MTT assay; assay type: functional, cell-based; settings: KB-V1, 72 h; how it was run: as §1
MCF7 [10] = assay: Cytotoxicity against human topotecan-resistant MCF7 cells after 24 hrs by MTT assay; assay type: functional, cell-based; settings: MCF7, 24 h; how it was run: as §1
MCF7 [11] = assay: Cytotoxicity against human topotecan-resistant MCF7 cells after 48 hrs by MTT assay; assay type: functional, cell-based; settings: MCF7, 48 h; how it was run: as §1
MCF7 [12] = assay: Cytotoxicity against human topotecan-resistant MCF7 cells after 72 hrs by MTT assay; assay type: functional, cell-based; settings: MCF7, 72 h; how it was run: as §1
518A2 [13] = assay: Induction of apoptosis in human 518A2 cells assessed as appearance of intact mitochondria in cytosol at 5 uM after 6 hrs using JC1 dye relative to control; assay type: functional
How it was run: (§2)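 Mitochondrial membrane potential measured with JC-1. Cells exposed to 5 µM compound for 6 or 18 h, pelleted at 400 g, stained with 0.2× JC-1 at 37 °C for 15 min (HL-60) or 35 min (518A2), washed and resuspended in PBS. Red fluorescence (ex 585/em 590 nm) and green (ex 510/em 527 nm) read; red/green ratio relative to untreated controls (100%). Mean ± SD, four independent experiments.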

518A2 [14] = assay: Induction of apoptosis in human 518A2 cells assessed as appearance of intact mitochondria in cytosol at 5 uM after 18 hrs using JC1 dye relative to control; assay type: functional; how it was run: as §2
HL-60 [15] = assay: Induction of apoptosis in human HL60 cells assessed as appearance of intact mitochondria in cytosol at 5 uM after 6 hrs using JC1 dye relative to control; assay type: functional; how it was run: as §2
HL-60 [16] = assay: Induction of apoptosis in human HL60 cells assessed as appearance of intact mitochondria in cytosol at 5 uM after 18 hrs using JC1 dye relative to control; assay type: functional; how it was run: as §2
[17] = Cytotoxicity against human 518A2 cells assessed as increase in ROS production at 5 uM after 24 hrs by NBT reduction assay relative to control; assay type: functional
How it was run: (§3)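 NBT assay. HL-60 cells (0.5×10⁶/mL) or trypsinised 518A2 cells (5×10⁴/mL) pre-incubated 24 h at 37 °C, then given compound at a final 5 µM for 24 or 72 h. Medium removed; cells incubated with 0.1% NBT for 1 h (HL-60) or 4 h (518A2). Diformazan dissolved in 2 M KOH/DMSO; A630 read against 405 nm. Given as % of untreated controls; double quadruplicates.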

[18] = Cytotoxicity against human 518A2 cells assessed as increase in ROS production at 5 uM after 72 hrs by NBT reduction assay relative to control; assay type: functional; how it was run: as §3
HL-60 [19] = assay: Cytotoxicity against human HL60 cells assessed as increase in ROS production at 5 uM after 24 hrs by NBT reduction assay relative to control; assay type: functional; how it was run: as §3
HL-60 [20] = assay: Cytotoxicity against human HL60 cells assessed as increase in ROS production at 5 uM after 72 hrs by NBT reduction assay relative to control; assay type: functional; how it was run: as §3
HL-60 [21] = assay: Induction of apoptosis in human HL60 cells assessed as DNA ladder formation at 5 uM after 24 hrs by agarose gel electrophoresis; assay type: functional, cell-based
How it was run: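 HL-60 cells incubated with 5 µM compound for 24 h, then examined for DNA ladder patterns.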

HL-60 [22] = assay: Induction of apoptosis in human HL60 cells assessed as increase of caspase 8 activity at 5 uM after 8 to 18 hrs by luminometric assay; assay type: functional, cell-based
How it was run: (§4)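 HL-60 leukaemia cells were treated with test compound and sampled at intervals from 1 to 24 h. Protein was measured by Bradford. Caspase-9 (Caspase-Glo 8 for line 1) was read from a luminogenic peptide substrate as relative luminescence.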

HL-60 [23] = assay: Induction of apoptosis in human HL60 cells assessed as increase of caspase 3 activity at 5 uM after 8 to 18 hrs by luminometric assay; assay type: functional, cell-based
How it was run: (§5)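 HL-60 and 518A2 cells treated with 5 µM compound and sampled at intervals from 1 to 24 h. Lysed in 50 mM Tris-HCl pH 7.4, 150 mM NaCl, 1% Triton X-100 with protease inhibitors for 15 min at 4 °C, spun at 800 g. Protein measured by Bradford. Caspase-3/7, -8 and -9 activities read with luminogenic peptide substrates; reported as relative luminescence.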

HL-60 [24] = assay: Induction of apoptosis in human HL60 cells assessed as increase of caspase 9 activity at 5 uM measured up to 24 hrs by luminometric assay; assay type: functional, cell-based; how it was run: as §4
HL-60 [25] = assay: Induction of apoptosis in human HL60 cells assessed as increase of ratio of Bax to Bcl-2 mRNA expression at 5 uM after 6 to 18 hrs by RT-PCR analysis; assay type: functional, cell-based
How it was run: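 Real-time PCR of bax and bcl-2 mRNA in HL-60 cells after 6 h and 18 h exposure to test compound. Each gene was normalised to GAPDH, and the bax/bcl-2 expression ratio was reported.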

518A2 [26] = assay: Induction of apoptosis in human 518A2 cells assessed as increase of ratio of Bax to Bcl-2 mRNA expression at 5 uM after 6 to 18 hrs by RT-PCR analysis; assay type: functional, cell-based
How it was run: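 518A2 cells exposed to 5 µM compound for 6 h or 18 h. bax and bcl-2 mRNA quantified by real-time PCR, normalised to GAPDH, and expressed as the bax/bcl-2 ratio.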

HL-60 [27] = assay: Induction of apoptosis in human HL60 cells assessed as increase of caspase 9 activity at 5 uM after 12 hrs by luminometric assay; assay type: functional, cell-based; how it was run: as §4
HL-60 [28] = assay: Induction of apoptosis in human HL60 cells assessed as increase of caspase 8 activity at 5 uM after 12 hrs by luminometric assay; assay type: functional, cell-based; how it was run: as §5
HL-60 [29] = assay: Induction of apoptosis in human HL60 cells assessed as increase of caspase 3 activity at 5 uM after 18 hrs by luminometric assay; assay type: functional, cell-based; how it was run: as §5
HL-60 [30] = assay: Induction of apoptosis in human HL60 cells assessed as increase of caspase 8 activity at 5 uM after 24 hrs by luminometric assay; assay type: functional, cell-based; how it was run: as §5
518A2 [31] = assay: Induction of apoptosis in human 518A2 cells assessed as increase of caspase 8 activity at 5 uM after 6 hrs by luminometric assay; assay type: functional, cell-based; how it was run: as §5
518A2 [32] = assay: Induction of apoptosis in human 518A2 cells assessed as increase of caspase 3 activity at 5 uM after 8 hrs by luminometric assay; assay type: functional, cell-based; how it was run: as §5

SMILES	IC50 [1] [µM]	IC50 [2] [µM]	IC50 [3] [µM]	IC50 (HL-60 [4]) [µM]	IC50 (HL-60 [5]) [µM]	IC50 (HL-60 [6]) [µM]	IC50 [7] [µM]	IC50 [8] [µM]	IC50 [9] [µM]	IC50 (MCF7 [10]) [µM]	IC50 (MCF7 [11]) [µM]	IC50 (MCF7 [12]) [µM]	Activity (518A2 [13]) [%]	Activity (518A2 [14]) [%]	Activity (HL-60 [15]) [%]	Activity (HL-60 [16]) [%]	Activity [17] [%]	Activity [18] [%]	Activity (HL-60 [19]) [%]	Activity (HL-60 [20]) [%]	other results
COc1cccc2c1C(=O)c1c(O)c3c(c(O)c1C2=O)C[C@@](O)(/C(CO)=N/NC(=O)CCCCC(=O)O[C@@H]1C[C@H](C)CC[C@H]1C(C)C)C[C@@H]3O[C@H]1C[C@H](N)[C@H](O)[C@H](C)O1.Cl	1.2	0.42	0.32	0.39	0.33	0.33	> 100	34.9	23.3	6.7	4.7	2.4	82	79	93	66	2.2	1.5	1	5.7	–
COc1cccc2c1C(=O)c1c(O)c3c(c(O)c1C2=O)C[C@@](O)(/C(CO)=N/NC(=O)CCCCCCCCCCC(=O)O[C@H]1C[C@H]2CC[C@]1(C)C2(C)C)C[C@@H]3O[C@H]1C[C@H](N)[C@H](O)[C@H](C)O1.Cl	0.57	0.23	0.19	0.23	0.19	0.13	68.8	20.7	24.2	6.3	3.8	1.8	66	73	78	65	2.7	3.8	1.8	7.9	–
COc1cccc2c1C(=O)c1c(O)c3c(c(O)c1C2=O)C[C@@](O)(/C(CO)=N/NC(=O)CCCCCCCC(=O)O[C@@H]1C[C@H](C)CC[C@H]1C(C)C)C[C@@H]3O[C@H]1C[C@H](N)[C@H](O)[C@H](C)O1.Cl	0.82	0.51	0.46	0.4	0.49	0.37	79.6	21.5	21.8	10.2	7.2	4.3	83	72	84	68	1.4	1.3	1	6.8	–
CC/C=C\C/C=C\C/C=C\CCCCCCCC(=O)N/N=C(\CO)[C@]1(O)Cc2c(O)c3c(c(O)c2[C@@H](O[C@H]2C[C@H](N)[C@H](O)[C@H](C)O2)C1)C(=O)c1c(OC)cccc1C3=O.Cl [DOXORUBICIN LINOLENOYLHYDRAZONE HYDROCHLORIDE]	7.4	0.32	0.14	5.1	1.2	0.81	40.8	20.5	14	5.7	4.3	3.6	120	96	103	71	2.9	45.1	1	3	Activity (HL-60 [21]): Active; Activity (HL-60 [22]): Active; Activity (HL-60 [23]): Active; Activity (HL-60 [24]): inactive; Activity (HL-60 [25]): Active; Activity (518A2 [26]): Active
CCCCC/C=C\C/C=C\CCCCCCCC(=O)N/N=C(\CO)[C@]1(O)Cc2c(O)c3c(c(O)c2[C@@H](O[C@H]2C[C@H](N)[C@H](O)[C@H](C)O2)C1)C(=O)c1c(OC)cccc1C3=O.Cl [DOXORUBICIN LINOLEYLHYDRAZONE HYDROCHLORIDE]	2.9	1.8	1.6	5.6	2.8	3.8	29.6	18.7	19.7	40.5	20.3	9.9	80	97	88	87	1.6	2.3	0.4	1.4	–
COc1cccc2c1C(=O)c1c(O)c3c(c(O)c1C2=O)C[C@@](O)(/C(CO)=N/NC(=O)CC(=O)O[C@@H]1C[C@H](C)CC[C@H]1C(C)C)C[C@@H]3O[C@H]1C[C@H](N)[C@H](O)[C@H](C)O1.Cl [DOXORUBICIN MENTHOXYCARBONYLACETYLHYDRAZONE HYDROCHLORIDE]	0.71	0.54	0.14	0.57	0.26	0.23	17.8	18.4	10.3	8.4	3.8	2.7	93	61	76	36	3	16.2	3.8	11.2	Activity (HL-60 [21]): Active; Activity (HL-60 [27]): Active; Activity (HL-60 [28]): Active; Activity (HL-60 [29]): Active; Activity (HL-60 [30]): Active; Activity (518A2 [31]): Active; Activity (518A2 [32]): Active; Activity (HL-60 [25]): Active; Activity (518A2 [26]): Active
CCCCCCCC/C=C\CCCCCCCC(=O)N/N=C(\CO)[C@]1(O)Cc2c(O)c3c(c(O)c2[C@@H](O[C@H]2C[C@H](N)[C@H](O)[C@H](C)O2)C1)C(=O)c1c(OC)cccc1C3=O.Cl [DOXORUBICIN OLEYLHYDRAZONE HYDROCHLORIDE]	0.67	0.39	0.42	1.2	0.56	0.56	32.5	17.7	12.7	14.6	6.2	6.6	96	99	103	104	2.8	4.4	0.6	4	–
